Measured values published in ChEMBL document CHEMBL4513216, “Probing the Open Global Health Chemical Diversity Library for Multistage-Active Starting Points for Next-Generation Antimalarials” (ACS Infect Dis, 2020).

Assay: Toxicity liver stage against HepG2, at 10uM
Type: cell-based
Parameters: test concentration 10 uM, cell line HepG2-A16-CD81EGFP
Details: human, HepG2-A16-CD81EGFP cells; read-out: INHIBITION
Method in brief: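 Uninfected HepG2-A16-CD81EGFP cells, 3 × 10^3 per well, 1536-well, plated on prespotted compound at 10 μM final, parasite-free screening media added to match infected plates; puromycin 10 μM positive, DMSO 0.5% negative; run in parallel with 48 h PbLuc assay at 37 °C, 5% CO2; viability by CellTiter-Glo luminescence, normalized to controls.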
Compound CS(=O)(=O)N1CCO[C@@H]2CN(C(=O)COC3CCCC3)C[C@@H]2C1 has a cytotoxicity at 10 µM of 7.04%. Cc1cnc(N2CCC3(CC2)CC(NC(=O)C(C)C)CO3)nc1 (configuration not stated) showed a cytotoxicity at 10 µM of 8.19%. Compound COc1ccc(OC)c(NC(=O)CSc2ccc3nncn3n2)c1 has a cytotoxicity at 10 µM of -14.2%. Work on COc1ccc(N2CCNC(C(N)=O)C2)cc1 (configuration not stated) yielded a cytotoxicity at 10 µM of -4.8%. For COCC(=O)N1CCC(c2cc(-c3ccc(N)nc3)cc(C)n2)CC1, the cytotoxicity at 10 µM was 2.06%. CCn1cc(NC(=O)NCCN2CCCCCC2=O)cn1 gave a cytotoxicity at 10 µM of 0.107%. Compound CCOc1ncccc1C(=O)NC1CC(=O)N(CC(F)(F)F)C1 (configuration not stated) has a cytotoxicity at 10 µM of 4.43%. In the case of Cc1n[nH]c(C)c1CNC(=O)NC1CCCN(c2ccccc2F)C1 (configuration not stated), the cytotoxicity at 10 µM is reported as -2.57%. For O=C(c1ccon1)N1CCN(c2ccncc2Cl)CC1, the cytotoxicity at 10 µM was 2.22%. CCC(C)(NCC(N)=O)c1nccs1 (configuration not stated) gave a cytotoxicity at 10 µM of 7.3%. With CC(NC(=O)CCCc1nc(C(C)(C)C)no1)c1nnc2n1CCC2 (configuration not stated) the cytotoxicity at 10 µM was -0.527%. Work on Cc1cnn(CCNCC(O)c2ccc(F)c(F)c2)c1 (configuration not stated) yielded a cytotoxicity at 10 µM of -0.796%. Compound CCc1nnc2n1CCN(C(=O)c1ccccc1OCC1CC1)C2 has a cytotoxicity at 10 µM of 2.3%. c1ccc(CCN2CCOC3(CCc4ccccc43)C2)nc1 (configuration not stated) gave a cytotoxicity at 10 µM of -4%. Compound COC(=O)c1ccc(/C=C/c2ncc(C(=O)O)s2)cc1 has a cytotoxicity at 10 µM of -7.11%. CN(c1ncnc2sccc12)C1CCCN(c2cccnn2)C1 (configuration not stated) gave a cytotoxicity at 10 µM of 0.0357%. In the case of COCCN(CCN(C)C)C(=O)NC1CC1, the cytotoxicity at 10 µM is reported as -1.78%. In the case of COc1ccc2c(c1)C(NCCc1c(C)noc1C)CCCO2 (configuration not stated), the cytotoxicity at 10 µM is reported as -2.79%. For CCCC(=O)NC1CCCN(Cc2cccs2)C1 (configuration not stated), the cytotoxicity at 10 µM was -3.25%. OCC1CCCN1c1cc(NCCNc2ccccn2)ncn1 (configuration not stated) gave a cytotoxicity at 10 µM of -20.1%. In the case of CN1CCN(C2CCCC2)C(CCO)C1 (configuration not stated), the cytotoxicity at 10 µM is reported as 0.456%. CCc1nc(N2CCCC(CCOC)(C(=O)O)C2)ncc1C (configuration not stated) showed a cytotoxicity at 10 µM of 4.11%. For CN(C)CC1(O)CCCN(c2ccnc3c(C(F)(F)F)cccc23)C1 (configuration not stated), the cytotoxicity at 10 µM was -4.55%. C[C@@H]1CN(C(=O)CSc2nncn2C)C[C@@]1(O)C1CC1 showed a cytotoxicity at 10 µM of -15.7%. CCC(CO)N(Cc1cccnc1)C(=O)c1ccncc1F (configuration not stated) gave a cytotoxicity at 10 µM of 2.59%. CC(C)(C)CNCC1(O)CCCN(Cc2ccccc2F)C1=O (configuration not stated) gave a cytotoxicity at 10 µM of 9.04%. In the case of CN1Cc2nnc(C3CCOCC3)n2C(Cc2c[nH]cn2)C1 (configuration not stated), the cytotoxicity at 10 µM is reported as -12.1%. COc1ccccc1OC1CN(C(=O)c2ccc(C(C)=O)s2)C1 showed a cytotoxicity at 10 µM of 2.01%. Compound CC1(C)OC(=O)N(CCOc2ccc(F)cc2)C1=O has a cytotoxicity at 10 µM of -8.68%. CCN(CC1CCCN(CCc2cccc(OC)c2)C1)C(=O)CO (configuration not stated) gave a cytotoxicity at 10 µM of 9.34%. COCc1cc(NCC(F)(F)F)n2nccc2n1 gave a cytotoxicity at 10 µM of 17%. CCn1ccnc1-c1nc2cc(S(=O)(=O)N3CCCC3)ccc2n1C showed a cytotoxicity at 10 µM of -22.3%. Compound O=C(c1ccccn1)N1CCCC(c2nccn2Cc2ccncc2)C1 (configuration not stated) has a cytotoxicity at 10 µM of -14.1%. Work on O=C(NCCn1ccnc1)c1ccn(-c2ccccc2F)n1 yielded a cytotoxicity at 10 µM of 0.533%. Work on Cc1cc(C)c(CNC(=O)N(C)Cc2ccc(F)cc2)c(=O)[nH]1 yielded a cytotoxicity at 10 µM of -9.12%. Compound Cc1ccc(C(C)NCc2c(C(C)C)nn(C)c2N2CCOCC2)o1 (configuration not stated) has a cytotoxicity at 10 µM of -4.79%. For O=S1(=O)CCC(N(Cc2nc(-c3ccccn3)no2)Cc2cccs2)C1 (configuration not stated), the cytotoxicity at 10 µM was -4.54%. Work on CNS(=O)(=O)c1ccc(C(=O)N2CCCC2c2ccccc2C)o1 (configuration not stated) yielded a cytotoxicity at 10 µM of -6.23%. Cc1ccc(NC2CCN(C(=O)CCc3cscn3)CC2)nn1 gave a cytotoxicity at 10 µM of -9.2%. Compound COc1cccc(CN2CCCC(Cn3nc(C)nc3C)C2)c1 (configuration not stated) has a cytotoxicity at 10 µM of -13.4%. Compound CC(C(=O)NCc1ccc(N2CCCCC2)nc1)n1cncn1 (configuration not stated) has a cytotoxicity at 10 µM of -10.3%. Work on Cc1ccc(C(CNC(=O)c2c(C)noc2C(C)C)N(C)C)cc1 (configuration not stated) yielded a cytotoxicity at 10 µM of -12.4%. In the case of COc1cccc(CNC(=O)c2cccnc2SC(C)C)c1, the cytotoxicity at 10 µM is reported as -1.35%. Work on CC(NC(=O)NCC1(c2ccc(F)cc2)CCC1)c1nncn1C (configuration not stated) yielded a cytotoxicity at 10 µM of -3.59%. Work on CC(=O)N1CCN(c2cc(C3CCNCC3)ccn2)CC1 yielded a cytotoxicity at 10 µM of 6.91%. In the case of COc1ncccc1CN1CCn2c(C(=O)N3CCCC3)cnc2C1, the cytotoxicity at 10 µM is reported as 8.28%. For CCc1cnc(N2C[C@@H]3C[C@H](C(=O)NCC(C)C)[C@H](C2)O3)nc1, the cytotoxicity at 10 µM was 12%.
